Data set [1] can be described thus: Selectivity index, ratio of CC50 for human MT4 cells to EC50 for HIV2 ROD. The class given is toxicity, cell-based. The note with it: read-out: Ratio CC50/EC50. The method in brief: (§1)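 Selectivity index is CC₅₀ in uninfected MT-4 cells divided by EC₅₀ against the given strain (IIIB or ROD). Both values come from parallel 4-day MTT assays, with cells infected at a multiplicity of infection of 0.02.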

In data set [2] the test system is Human immunodeficiency virus 1. In words: Antiviral activity against HIV1 3B infected in human MT4 cells assessed as protection from virus-induced cytopathogenicity after 4 days by MTT assay. The class given is functional, organism-based. The note with it: Human immunodeficiency virus 1, 3B, MT4, 96 h. The method in brief: (§2)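 MT-4 cells at 1 × 10⁵ cells/mL infected with HIV (IIIB or ROD) at a multiplicity of infection of 0.02, using virus stocks titrated in MT-4 cells as CCID₅₀. Compound present during a 4-day incubation at 37 °C. Viable cells counted by MTT. EC₅₀ is the concentration protecting cells against viral cytopathogenicity by 50%. Values are means of at least two separate experiments.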
(In general: Cytopathic effects are the visible damage that an infection or toxin causes in cultured cells.)

Data set [3] concerns Human immunodeficiency virus 2. Nature of the data set: Antiviral activity against HIV2 ROD infected in human MT4 cells assessed as protection from virus-induced cytopathogenicity after 4 days by MTT assay. The class given is functional, organism-based. The note with it: Human immunodeficiency virus 2, ISOLATE ROD, MT4, 96 h. The method in brief:
as §2

Data set [4] relates to Human immunodeficiency virus 1. Nature of the data set: Antiviral activity against HIV1 expressing reverse transcriptase K103N/Y181C double mutant infected in human MT4 cells assessed as protection against virus-induced cytopathogenicity after 4 days by MTT assay. The note with it: Human immunodeficiency virus 1, MT4, 96 h. The format is functional, organism-based. The gist of the method: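 RES056 strain (carries K103N and Y181C), titrated in MT-4 cells as CCID50. MT-4 cells at 1 × 10⁵ cells/mL infected at MOI 0.02 and incubated 4 days at 37 °C with compound. Viable cells counted by MTT. EC50 is the concentration protecting cells by 50% against viral cytopathogenicity. Values are means of at least two separate experiments.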

The nature of data set [5]: Cytotoxicity against human MT4 cells after 4 days by MTT assay. The format is cell-based. The method in brief:
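Uninfected MT-4 cells were run in parallel with the antiviral assay: 4 days at 37 °C with compound, then viability read by MTT. CC₅₀ is the concentration that reduces viability of uninfected cells by 50%. Values are means of at least two separate experiments.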
A general note: Tetrazolium dyes change colour on reduction, which living cells bring about.

A short description of data set [6]: Selectivity index, ratio of CC50 for human MT4 cells to EC50 for HIV1 3B. The class given is toxicity, cell-based. The note with it: read-out: Ratio CC50/EC50. The gist of the method:
as §1

Data set [7] concerns Human immunodeficiency virus 1. In words: Ratio of delavirdine EC50 to compound EC50 for HIV1 3B infected in human MT4 cells. The class given is functional.
The test system of data set [8] is Human immunodeficiency virus 1. Nature of the data set: Ratio of nevirapine EC50 to compound EC50 for HIV1 3B infected in human MT4 cells. The format is functional.

Bounds are passed on as bounds.

What is called EC50 is the concentration needed to bring the measured effect to its halfway point. A word on the CC50: it is the concentration giving 50% cytotoxicity. Read a low CC50 as greater toxicity to the cells. Regarding `N#Cc1ccc(Nc2nccc(/C(=N\O)c3ccc(F)cc3)n2)cc1`, the selectivity ratio in data set [1] is > 19; in data set [6], > 456. In addition, the figures for the EC50 in data set [2], in data set [3] and in data set [4] were 0.827 µM, 19.9 µM and 13.8 µM, respectively. Further, in data set [5], the CC50 at 96 h was > 377 µM.

For `N#Cc1ccc(Nc2nccc(/C(=N\O)c3ccc(Cl)cc3)n2)cc1`, the selectivity ratio is ≤ 2 in data set [1] and 209 in data set [6]. Further, the EC50 in data set [2] was 0.083 µM; in data set [3] it was ≥ 7.33 µM; in data set [4], ≥ 7.62 µM. The compound also gave a CC50 at 96 h in data set [5] of 17.2 µM.

With `N#Cc1ccc(Nc2nccc(/C(=N\O)c3ccccc3Br)n2)cc1`, the selectivity ratio in data set [1] is < 1; in data set [6] it was 2500. Besides, the concentration giving a half-maximal response (EC50) is 0.005 µM in data set [2], > 13.2 µM in data set [3] and > 13.2 µM in data set [4]. Further, in data set [5], the half-maximal cytotoxic concentration (CC50) at 96 h was 13.2 µM.

As to `N#Cc1ccc(Nc2nccc(/C(=N\O)c3cccc(Br)c3)n2)cc1`, the selectivity ratio in data set [1] was < 1; in data set [6] it was 65. Moreover, the results for the EC50 in data set [2], in data set [3] and in data set [4] were 0.362 µM, > 23.5 µM and > 23.5 µM, respectively. Further, the half-maximal cytotoxic concentration (CC50) at 96 h in data set [5] worked out at 23.5 µM.

Consider `N#Cc1ccc(Nc2nccc(/C(=N\O)c3ccc(Br)cc3)n2)cc1`, for which the figures for the selectivity ratio in data set [1] and in data set [6] were ≤ 5 and 205, respectively. Moreover, the EC50 in data set [2] is 0.127 µM; in data set [3], ≥ 4.97 µM; in data set [4], ≥ 7.21 µM. The compound further returned a half-maximal cytotoxic concentration (CC50) at 96 h in data set [5] of 26 µM.

As to `Cc1ccccc1/C(=N/O)c1ccnc(Nc2ccc(C#N)cc2)n1`, the selectivity ratio was < 1 in data set [1] and 619 in data set [6]. The EC50 in data set [2] is 0.048 µM; in data set [3], > 29.9 µM; in data set [4], ≥ 1.59 µM. Moreover, it took 29.9 µM to reach half-maximal cytotoxicity in data set [5] (CC50 at 96 h).

Regarding `Cc1ccc(/C(=N/O)c2ccnc(Nc3ccc(C#N)cc3)n2)cc1`, the values for the selectivity ratio in data set [1] and in data set [6] were ≤ 2 and 2390, respectively. Moreover, the concentration for a half-maximal effect (EC50) was 0.006 µM in data set [2], ≥ 6.54 µM in data set [3] and ≥ 5.1 µM in data set [4]. In data set [5], this compound displayed a CC50 at 96 h of 13.3 µM.

Consider `N#Cc1ccc(Nc2nccc(/C(=N\O)c3cccc(F)c3)n2)cc1`, for which the selectivity ratio is ≤ 2 in data set [1] and 67.9 in data set [6]. Moreover, the EC50 is 0.225 µM in data set [2], ≥ 8.33 µM in data set [3] and ≥ 6.7 µM in data set [4]. Half-maximal cytotoxicity in data set [5] (CC50 at 96 h) was put at 15.3 µM.

For `Cc1cccc(/C(=N/O)c2ccnc(Nc3ccc(C#N)cc3)n2)c1`, the selectivity ratio is < 1 in data set [1] and 626 in data set [6]. Moreover, the half-maximal effective concentration (EC50) in data set [2] is 0.032 µM; in data set [3] it was ≥ 11.6 µM; in data set [4], 4.52 µM. Besides, half-maximal cytotoxicity in data set [5] (CC50 at 96 h) was put at 20 µM.

Consider `COc1cccc(/C(=N/O)c2ccnc(Nc3ccc(C#N)cc3)n2)c1`, for which the selectivity ratio in data set [1] is 3.67; in data set [6], 1220. The “Ratio EC50” value in data set [7] is on record as 29; in data set [8], 8. Besides, the EC50 in data set [2] worked out at 0.025 µM; in data set [3] it was 8.31 µM; in data set [4], 8.72 µM. Also, in data set [5], the 50% cytotoxic concentration (CC50) at 96 h amounted to 30.5 µM.

On to `COc1ccc(/C(=N/O)c2ccnc(Nc3ccc(C#N)cc3)n2)cc1`, for which the results for the selectivity ratio in data set [1] and in data set [6] were ≤ 11 and 3790, respectively. The EC50 was 0.013 µM in data set [2], ≥ 4.72 µM in data set [3] and 10.3 µM in data set [4]. Further, in data set [5], the CC50 at 96 h was 50.2 µM.

For `CC(C)(C)c1ccc(/C(=N/O)c2ccnc(Nc3ccc(C#N)cc3)n2)cc1`, the selectivity ratio was < 1 in data set [1] and 234 in data set [6]. In addition, the results for the EC50 in data set [2], in data set [3] and in data set [4] were 0.144 µM, ≥ 33.7 µM and 7.2 µM, respectively. Moreover, in data set [5], the half-maximal cytotoxic concentration (CC50) at 96 h was 33.7 µM.

With `N#Cc1ccc(Nc2nccc(/C(=N\O)c3ccccc3Cl)n2)cc1`, the selectivity ratio in data set [1] is < 1; in data set [6], 997. Moreover, the values for the EC50 in data set [2], in data set [3] and in data set [4] were 0.013 µM, > 12.6 µM and > 12.6 µM, respectively. This compound also had a CC50 at 96 h in data set [5] of 12.6 µM.

In the case of `N#Cc1ccc(Nc2nccc(/C(=N\O)c3cccc(Cl)c3)n2)cc1`, the selectivity ratio in data set [1] is ≤ 4; in data set [6], 102. Also, the EC50 in data set [2] is 0.298 µM; in data set [3] it was ≥ 7.3 µM; in data set [4] it was > 14.9 µM. Besides, in data set [5], half-maximal cytotoxicity (CC50 at 96 h) was put at 30.4 µM.

With `Cc1cc(C)cc(/C(=N/O)c2ccnc(Nc3ccc(C#N)cc3)n2)c1`, the selectivity ratio was ≤ 4 in data set [1] and 756 in data set [6]. The EC50 was 0.047 µM in data set [2], ≥ 8.96 µM in data set [3] and 7.89 µM in data set [4]. Further, the midpoint of cytotoxicity in data set [5], the CC50 at 96 h, lay at 35.9 µM.

As for `N#Cc1ccc(Nc2nccc(/C(=N\O)c3ccccc3)n2)cc1`, the figures for the selectivity ratio in data set [1] and in data set [6] were < 1 and 24.6, respectively. Also, the EC50 in data set [2] is 0.569 µM; in data set [3] it was ≥ 14 µM; in data set [4], 5.6 µM. Moreover, in data set [5], the CC50 at 96 h amounted to 14 µM.

For the compound `N#Cc1ccc(Nc2nccc(/C(=N\O)c3ccccc3F)n2)cc1`, the selectivity ratio in data set [1] is < 1; in data set [6], 106. The 50% effective concentration (EC50) in data set [2] was 0.053 µM; in data set [3] it was > 5.67 µM; in data set [4] it was > 5.67 µM. In addition, in data set [5], the CC50 at 96 h worked out at 5.67 µM.

`N#Cc1ccc(Nc2nccc(/C(=N\O)c3cccc4ccccc34)n2)cc1`: the selectivity ratio is < 1 in data set [1] and 844 in data set [6]. For the same compound, the EC50 in data set [2] was 0.039 µM; in data set [3] it was > 33.1 µM; in data set [4], > 33.1 µM. Also, the CC50 at 96 h in data set [5] amounted to 33.1 µM.

With `N#Cc1ccc(Nc2nccc(/C(=N\O)c3ccc4ccccc4c3)n2)cc1`, the values for the selectivity ratio in data set [1] and in data set [6] were < 1 and 673, respectively. The EC50 in data set [2] is 0.047 µM; in data set [3], > 14.3 µM; in data set [4], > 14.3 µM. For the same compound, in data set [5], the CC50 at 96 h turned out to be 31.6 µM.

Take `CC(C)Nc1cccnc1N1CCN(C(=O)c2cc3cc(NS(C)(=O)=O)ccc3[nH]2)CC1` [DELAVIRDINE]: the EC50 in data set [2] is 0.72 µM; in data set [4], > 43.8 µM. The cytotoxic concentration (CC50) at 96 h in data set [5] was > 43.8 µM. Further, the selectivity ratio in data set [6] was > 62.

For `O=C1Nc2ccc(Cl)cc2[C@@](C#CC2CC2)(C(F)(F)F)O1` [EFAVIRENZ], the EC50 in data set [4] came to 0.18 µM. The CC50 at 96 h in data set [5] was > 6.34 µM.

As to `Cc1ccnc2c1NC(=O)c1cccnc1N2C1CC1` [NEVIRAPINE], the concentration for a half-maximal effect (EC50) was 0.2 µM in data set [2] and > 15 µM in data set [4]. Moreover, the CC50 at 96 h in data set [5] was > 15 µM. The selectivity ratio in data set [6] was > 75.
